These results are taken from ChEMBL document CHEMBL5370536, “Design, synthesis, and biological activity of dual monoamine oxidase A and heat shock protein 90 inhibitors, N-Methylpropargylamine-conjugated 4-isopropylresorcinol for glioblastoma” (Eur J Med Chem, 2023).

Test [1] addresses T1, Amine oxidase [flavin-containing] A (Mus musculus, UniProt Q64133).
T1 sequence (Q64133 whole entry): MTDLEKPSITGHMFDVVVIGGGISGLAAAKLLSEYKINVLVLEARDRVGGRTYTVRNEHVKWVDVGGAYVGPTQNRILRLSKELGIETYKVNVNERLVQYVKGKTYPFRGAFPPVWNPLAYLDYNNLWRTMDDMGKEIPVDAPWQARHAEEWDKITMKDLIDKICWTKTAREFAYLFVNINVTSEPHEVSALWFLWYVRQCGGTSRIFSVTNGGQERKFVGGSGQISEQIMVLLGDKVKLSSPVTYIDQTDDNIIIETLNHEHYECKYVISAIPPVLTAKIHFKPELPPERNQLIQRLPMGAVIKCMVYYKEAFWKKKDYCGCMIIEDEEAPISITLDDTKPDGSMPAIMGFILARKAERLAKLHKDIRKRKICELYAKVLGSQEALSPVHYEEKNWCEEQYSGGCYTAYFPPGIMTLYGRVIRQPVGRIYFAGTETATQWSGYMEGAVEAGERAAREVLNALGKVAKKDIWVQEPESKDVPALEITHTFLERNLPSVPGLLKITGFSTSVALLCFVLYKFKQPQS
The test is described as follows: Inhibition of MAO A in mouse GL26 cells preincubated for 20 mins followed by 14C-labeled 5-hydroxytryptamine addition and measured after 20 mins by scintillation counter analysis. The test is classed as cell-based.

The nature of test [2]: Antiproliferative activity against mouse GL26 cells assessed as inhibition of cell growth measured after 48 hrs by MTT assay. The test is classed as functional, cell-based. As to conditions: GL26, 48 h. The gist of the method:
(§1)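 Cells plated at 5×10³ per well 24 h before compound and grown in DMEM with 10% FBS at 37°C, 5% CO₂. After 48 h exposure, the medium was replaced with 0.5 mg/mL MTT for 3 h. Formazan was dissolved in DMSO and read at 570 nm.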

The subject of test [3] is GL26. Description: Downregulation of Akt phosphorylation expression at Ser 473 residues in mouse GL26 cells at 0.1 to 3 uM incubated for 24 hrs by Western blot analysis. The test is classed as functional, cell-based. As to conditions: dose 0.1-3 µM. The gist of the method: (§2)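 GL26 and U251R cells were seeded at 3 × 10⁵ per well 24 h ahead, then treated in compound-containing medium for 24 h. Cells were washed twice in ice-cold PBS and lysed in RIPA buffer (150 mM NaCl, 1% Triton X-100, 0.5% deoxycholate, 0.1% SDS, 50 mM Tris pH 8.0) plus protease inhibitors. Lysate was cleared at 4°C, protein was quantified by BCA, and western blotting followed.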

The subject of test [4] is U-251. The test is described as follows: Downregulation of Akt phosphorylation expression at Ser 473 residues in human Temozolomide-resistant U-251 cells at 0.1 to 3 uM incubated for 24 hrs by Western blot analysis. The test is classed as functional, cell-based. The settings on record: dose 0.1-3 µM. The essentials: as §2
(Immunoblotting shows a protein as a band on a membrane.)

The subject of test [5] is GL26. The test is described as follows: Downregulation of IFN-gamma induced PD-L1 expression in mouse GL26 cells at 20 uM incubated for 24 hrs by flow cytometry analysis. Type of test: functional, cell-based. The gist of the method:
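GL26 cells were seeded at 3.6 × 10⁵ per well and exposed to compound, with or without 10 ng/mL IFN-γ, for 24 h. Cells were stained with goat anti-PD-L1 for 1 h, then FITC donkey anti-goat for 1 h. Surface FITC was read by flow cytometry, and MFI was normalized to the secondary-only control as an MFI ratio.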
Background: In flow cytometry, cells or beads pass a laser one at a time.

Test [6] deals with GL26. Description: Antitumor activity against mouse GL26 cells xenografted in C57BL/6J mouse model assessed as tumor growth inhibition at 10 mg/kg, ip administered daily for 14 days by caliper method. The settings on record: time 14.0 day.
Test [7] has as its target Heat shock protein HSP 90-alpha (Homo sapiens, UniProt P07900). The test is described as follows: Inhibition of human recombinant HSP90alpha preincubated for 30 mins followed by FITC-GM addition and mesured after 3 hrs by fluorescence polarization assay. Background: Polarisation of emitted light reports the rotation of a fluorescent probe.
The subject of test [8] is U-251. Description: Antiproliferative activity against human Temozolomide-resistant U-251 cells assessed as inhibition of cell growth measured after 48 hrs by MTT assay. As to conditions: U-251, 48 h. The test is classed as functional, cell-based. The essentials: as §1

Calls of active or inactive are those of the source. The calls are words filed in the database; no cut-off is given here.

In general, IC50 refers to the concentration at which inhibition is half-maximal.

Turning to `C#CCN(C)CCCOc1cc(N(C)C(=O)c2cc(C(C)C)c(O)cc2O)ccc1Cl`, the IC50 in test [1] was over 10000 nM.
Consider `C#CCN(C)CCCOc1ccc(Cl)cc1Cl` [CLORGILINE], for which the IC50 in test [2] was over 100000 nM. In addition, the result in the test with GL26 [3], with U-251 [4] and in the test on GL26 [5] was Active. In addition, the result in the test with GL26 [6] was inactive.
In turn, `C#CCN(C)CCCOc1cc(N(CC)C(=O)c2cc(C(C)C)c(O)cc2O)ccc1Cl` gave an IC50 in test [1] of over 10000 nM.
On the same count and under the same terms, as for `C#CCN(C)CCCOc1cccc(N(CCC)C(=O)c2cc(C(C)C)c(O)cc2O)c1Cl`, the figure is 880 nM.
Regarding `C#CCN(C)CCCOc1cc(N(CCC)C(=O)c2cc(C(C)C)c(O)cc2O)ccc1Cl`, in test [1], the IC50 is 860 nM.
With `C#CCN(C)CCCOc1ccc(NC(=O)c2cc(C(C)C)c(O)cc2O)cc1Cl`, the IC50 is 110 nM in test [1], over 10000 nM in test [7], over 10000 nM in test [2] and over 10000 nM in the test on U-251 [8].
In test [1], `C#CCN(C)CCCOc1cccc(NC(=O)c2cc(C(C)C)c(O)cc2O)c1Cl` had an IC50 of 2360 nM.
